This is a sample that favours compounds with a hit; in the whole collection about 2.8% have one here.
PAFAH1B3 FP inh: PAFAH1B3 enzyme inhibitors, primary screen, biochemical, fluorescence polarization, human | Platelet-activating factor acetylhydrolase IB subunit alpha1 (Homo sapiens), Q15102 | recombinant PAFAH1B3, FP-rhodamine probe | inhibition, % at 3.39 µM | 340,000 compounds, 0.28% hits | AID 492972, 2010;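 active = inhibition above the screen-wide average of all tested compounds plus 3 SD, cut at about 25% in these data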;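 also: 0% = enzyme with DMSO only and 100% = wells lacking PAFAH1B3 protein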
ABHD4 inh: ABHD4 inhibitors, primary screen, biochemical, fluorescence polarization, mouse; AID 720543, 2013; inhibition, % at 8.92 µM; 370,000 compounds, 0.54% hits; (Lyso)-N-acylphosphatidylethanolamine lipase (Mus musculus), Q8VD66; purified mABHD4, FP-Rh probe fluorescence polarization;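 active = inhibition exceeding the mean over every tested compound plus 3 SD, cut at about 30% in these data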;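 also: 0% = plate median of compound wells and 100% = S159A mutant with DMSO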
Target sequence (Q8VD66 whole entry, looked up): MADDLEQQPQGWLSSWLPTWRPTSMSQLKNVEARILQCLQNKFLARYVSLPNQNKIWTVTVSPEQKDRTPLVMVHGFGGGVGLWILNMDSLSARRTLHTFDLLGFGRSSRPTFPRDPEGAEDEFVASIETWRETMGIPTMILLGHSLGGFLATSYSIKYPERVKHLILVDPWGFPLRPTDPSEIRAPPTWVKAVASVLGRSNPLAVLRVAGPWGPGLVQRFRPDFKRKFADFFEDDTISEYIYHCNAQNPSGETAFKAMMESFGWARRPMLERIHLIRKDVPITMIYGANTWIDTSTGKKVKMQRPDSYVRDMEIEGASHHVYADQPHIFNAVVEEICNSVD
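Assay system: Wild-type mouse ABHD4 protein | Medium: HEPES pH 7.0 buffer, 150 mM NaCl, 0.01% Pluronic F-127 | Incubation: Enzyme–compound pre-incubation 45 min, then probe 60 min, both 25 °C | Technique: Fluorescence polarization with parallel and perpendicular emission, 525/598 nm | Evaluation: % inhibition of FP-Rh probe binding versus controls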
PAFAH1B2 FP inh: PAFAH1B2 enzyme inhibitors, primary screen, biochemical, fluorescence polarization, human. recombinant PAFAH1B2, FP-rhodamine activity probe. inhibition, % at 3.39 µM. 340,000 compounds, 1.2% hits;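 active = inhibition above the mean of all tested compounds plus 3 SD, cut at about 24% in these data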;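 also: 0% = enzyme with DMSO and 100% = wells lacking PAFAH1B2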
PAFAH2 inh: PAFAH2 enzyme inhibitors, primary screen, biochemical, fluorescence polarization, human; Platelet-activating factor acetylhydrolase 2, cytoplasmic (Homo sapiens), Q99487; recombinant PAFAH2, FP-rhodamine activity probe; inhibition, % at 3.39 µM; 340,000 compounds, 0.99% hits; AID 492956, 2010;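 active = inhibition above the mean over all tested compounds plus 3 SD, cut at about 30% in these data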;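 also: inhibitors block probe labeling of enzyme so polarization drops; 0% = enzyme with DMSO and 100% = wells lacking PAFAH2 protein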
HTRA1 inhibitor: HTRA1 serine protease inhibitors, primary screen, biochemical, fluorescence polarization, HTS; Q92743; recombinant HTRA1, FP-rhodamine activity-based probe; inhibition, % at 5.96 µM; 340,000 compounds, 0.5% hits; AID 504803, 2011; in the data active = inhibition above about 36%;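 also: 0% = enzyme with DMSO and 100% = wells lacking enzyme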
pPAFAH inh: pPAFAH enzyme inhibitors, primary screen, biochemical, fluorescence polarization, human; Platelet-activating factor acetylhydrolase (Homo sapiens), Q13093; recombinant pPAFAH, FP-rhodamine probe fluorescence polarization; inhibition, % at 3.39 µM; 330,000 compounds, 1.5% hits; AID 463082, 2010;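 active = inhibition above the mean inhibition across the screen plus 3 SD, cut at about 25% in these data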;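 also: inhibitors block binding of the rhodamine activity-based probe so polarization drops; 0% = enzyme with DMSO and 100% = wells lacking pPAFAH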
Starred values were filed as active, the others as inactive.

`O=c1cc(SCc2ccc(Cl)cc2Cl)nc[nH]1` gave PAFAH1B3 FP inh 6, ABHD4 inh 4, PAFAH1B2 FP inh 25*, PAFAH2 inh 3 and HTRA1 inhibitor 0.
`O=S(=O)(c1ccc(Cl)cc1)N1CCN2CCCC2C1` (stereo not drawn) gave PAFAH1B3 FP inh 5, ABHD4 inh 9, PAFAH1B2 FP inh 27*, PAFAH2 inh 12, HTRA1 inhibitor 0 and pPAFAH inh 0.
Screening CN(C)CC(=O)N[C@H]1C[C@@H]2O[C@@H](CO)CC[C@@H]2O[C@@H]1CCc1ccc(-c2ccc(F)cc2)cc1 returned ABHD4 inh 7.
`CCOC(=O)CC(c1ccc(N)cc1)n1c(C)ccc1C` (stereo not drawn) gave PAFAH1B3 FP inh -2, ABHD4 inh 6, PAFAH1B2 FP inh 2, PAFAH2 inh 3, HTRA1 inhibitor 4 and pPAFAH inh -1.
`COC(=O)[C@]12C[C@H](CC(=O)NCC3CCCCC3)C(=O)N(Cc3cccc4ccccc34)C1=C[C@H](C(C)(C)C)O[C@@H]2C` gave ABHD4 inh -8.
For CC12CC3CC(C)(C1)CC(C(=O)NC1=NCCS1)(C3)C2 the results were PAFAH1B3 FP inh 5, ABHD4 inh 10, PAFAH1B2 FP inh 28*, PAFAH2 inh -2, HTRA1 inhibitor -1 and pPAFAH inh 0.
CC1(OC(=O)c2cnc3ccccc3n2)C(=O)C=C2C=C(C3CC3)OC=C2C1=O (stereo not drawn) was read as pPAFAH inh 50*.
O=C(CSc1nnc(-c2ccccn2)n1-c1ccccc1)c1ccc(F)cc1 was read as ABHD4 inh -4.
CC1=Nc2ccccc2/C1=C\c1sc(Nc2ccc(C)cc2)nc1O was read as PAFAH1B3 FP inh 5, ABHD4 inh 20, PAFAH1B2 FP inh 3, PAFAH2 inh -1, HTRA1 inhibitor 2 and pPAFAH inh 28*.
For Cc1cccc(Cn2cc(COC(=O)NCCc3c[nH]c4ccccc34)nn2)c1 the results were ABHD4 inh -3.
For Cc1ccc(S(=O)(=O)n2ccc3c(OCCOCCSCC(NC(=O)OC(C)(C)C)C(=O)O)cccc32)cc1 (stereo not drawn) the results were PAFAH1B3 FP inh 2, ABHD4 inh -1, PAFAH1B2 FP inh 81*, PAFAH2 inh 1, HTRA1 inhibitor -46 and pPAFAH inh 15.
`COc1ccc(NC(=O)CSc2nnc(-c3n[nH]c4c3CCC4)n2N)cc1` gave ABHD4 inh 6.
O=C(/C=C/c1ccc(S(=O)(=O)N2CCOCC2)cc1)Nc1ccc(F)c(F)c1F was read as PAFAH1B3 FP inh 3, ABHD4 inh -4, PAFAH1B2 FP inh -3, PAFAH2 inh -3, HTRA1 inhibitor -7 and pPAFAH inh -3.
`COc1cc(CNC(C)c2ccccc2)cc(Br)c1OCc1ccccc1` (stereo not drawn) gave PAFAH1B3 FP inh -3, ABHD4 inh 11, PAFAH1B2 FP inh 0, PAFAH2 inh -2, HTRA1 inhibitor -15 and pPAFAH inh 5.
O/N=C1/C2C3C(Br)C4C5CC(C1C53)C24 (stereo not drawn) was read as PAFAH1B3 FP inh 10, ABHD4 inh 6, PAFAH1B2 FP inh 29*, PAFAH2 inh 5, HTRA1 inhibitor 7 and pPAFAH inh 3.
O=C(COC(=O)C1CCCC1)NCc1ccc(Cl)cc1 was read as PAFAH1B3 FP inh -3, ABHD4 inh 12, PAFAH1B2 FP inh 10, PAFAH2 inh 19, HTRA1 inhibitor -2 and pPAFAH inh 13.
Screening O=C(C[C@H]1C/C=C\C[C@@H](Cc2ccc(F)cc2)C(=O)O[C@@H](c2ccccc2)CNC1=O)NCCO returned PAFAH1B3 FP inh 15, ABHD4 inh -5, PAFAH1B2 FP inh 12, PAFAH2 inh 4, HTRA1 inhibitor -2 and pPAFAH inh 0.
`COC[C@H]1CCCN1c1cccc2c1S(=O)(=O)N1CC[C@H](C1)O2` gave ABHD4 inh 3.
Screening CN(C)C(=O)N1CCC(C(=O)N2CCCC(C(=O)c3ccc(C(C)(C)C)cc3)C2)CC1 (stereo not drawn) returned PAFAH1B3 FP inh 2, ABHD4 inh -4, PAFAH1B2 FP inh 1, PAFAH2 inh 9, HTRA1 inhibitor 8 and pPAFAH inh 26*.

Screening results deposited in PubChem by The Scripps Research Institute Molecular Screening Center.
